Legend:
Format in all cases: functional, cell-based
[1] = Cytotoxicity against human CNE2 cells after 3 days by MTT assay; conditions: CNE-2, 72 h
Procedure, shortened: (§1)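 Cells grown in RPMI 1640 with 10% fetal calf serum were plated from suspension and held 12 h at 37 °C, 5% CO2. Test sample was then added and cells were cultured 3 days at 37 °C. MTT was added for 4 h at 37 °C, supernatant removed, formazan dissolved in DMSO, absorbance read at 570 nm. IC50 = concentration giving 50% growth inhibition versus untreated control.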

KB = experiment: Cytotoxicity against human KB cells after 3 days by MTT assay; conditions: 72 h; procedure, shortened: as §1
MGC-803 = experiment: Cytotoxicity against human MGC803 cells after 3 days by MTT assay; conditions: MGC-803, 72 h; procedure, shortened: as §1
MCF7 = experiment: Cytotoxicity against human MCF7 cells after 3 days by MTT assay; conditions: MCF7, 72 h; procedure, shortened: as §1

| Compound | IC50 [1] [µM] | IC50 (KB) [µM] | IC50 (MGC-803) [µM] | IC50 (MCF7) [µM] |
| --- | --- | --- | --- | --- |
| Cc1cc(C)nc(Sc2ccc(NC(=O)Nc3ccc(OC(F)(F)F)cc3)cc2)n1 | 22.8 | 20 | 13.8 | 41.7 |
| COc1ccc(NC(=O)Nc2ccc(Cl)cc2Cl)cc1 | > 50 | > 50 | > 50 | > 50 |
| Cc1cccc(NC(=O)Nc2ccc(Oc3nc(C)cc(C)n3)cc2)c1 |  | > 50 |  |  |
| COc1ccc(NC(=O)Nc2ccc(Cl)cc2)cc1 | > 50 | > 50 |  | > 50 |
| Cc1cc(C)nc(Oc2ccc(NC(=O)Nc3ccc(OC(F)(F)F)cc3)cc2)n1 | 30.8 | 28.9 | > 50 | > 50 |
| Cc1cc(C)nc(Sc2ccc(NC(=O)Nc3ccccc3)cc2)n1 | 22 | 25.7 | 40.1 | > 50 |
| Cc1cc(C)nc(Oc2ccc(NC(=O)Nc3ccc(F)cc3)cc2)n1 | 46.9 | 48.4 | > 50 | > 50 |
| O=c1[nH]cc(F)c(=O)[nH]1 [FLUOROURACIL] | 13.1 | 11.9 | 12.6 | 15.2 |
| Cc1cc(C)nc(Oc2ccc(NC(=O)Nc3ccc(Cl)cc3Cl)cc2)n1 | 38.9 | 31.8 | 35.4 | 47.8 |
| Cc1cc(C)nc(Sc2ccc(NC(=O)Nc3ccc(F)cc3)cc2)n1 | 34.1 | 32.1 | > 50 | > 50 |
| Cc1cc(C)nc(Oc2ccc(NC(=O)Nc3ccc(Cl)cc3)cc2)n1 | 20.4 | 25.4 | > 50 | > 50 |
| Cc1cc(C)nc(Oc2ccc(NC(=O)Nc3ccccc3)cc2)n1 |  | > 50 |  |  |
| Cc1cc(C)nc(Sc2ccc(NC(=O)Nc3ccc(Cl)cc3Cl)cc2)n1 | 23.2 | 15.5 | > 50 | > 50 |
| Cc1cc(C)nc(Sc2ccc(NC(=O)Nc3ccc(Cl)cc3)cc2)n1 | 13.5 | 10.2 | 26.1 | 35.3 |
| Cc1cccc(NC(=O)Nc2ccc(Sc3nc(C)cc(C)n3)cc2)c1 | > 50 | 47.8 | 25.3 | 37 |
